{"source": "ChEMBL document CHEMBL5029200", "about": "“Imidazoline- and Benzamidine-Based Trypanosome Alternative Oxidase Inhibitors: Synthesis and Structure-Activity Relationship Studies” (ACS Med Chem Lett, 2022)", "key": {"[1]": {"assay": "Selectivity index, ratio of CC50 for HEK293 cells to EC50 for antitrypanosomal activity against bloodstream form trypomastigotes of wild type Trypanosoma brucei brucei Lister 427", "type": "toxicity", "conditions": "human, read-out: Selectivity Index", "in_short": "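Selectivity index = CC50 in HEK cells divided by EC50 against wild-type Lister 427. HEK cytotoxicity by resazurin assay. […] Both values from sigmoidal variable-slope nonlinear regression. n = 3.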"}, "[2]": {"test_system": "Trypanosoma brucei brucei", "assay": "Inhibition of recombinant Trypanosoma brucei brucei delta MTS TAO using ubiquinol as substrate measured at 40 uM after 2 mins by UV-vis spectrophotometry"}, "[3]": {"test_system": "Trypanosoma brucei brucei", "assay": "Antitrypanosomal activity against bloodstream form trypomastigotes of wild type Trypanosoma brucei brucei Lister 427 assessed as reduction in parasite viability by resazurin-based assay", "type": "functional, organism-based", "in_short": "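Monomorphic bloodstream-form trypanosomes grown in complete HMI-9 with 10% fetal bovine serum. Resazurin viability assay using 23 doubling dilutions of each compound, starting at 100 μM. EC50 obtained by nonlinear regression fitted to a variable-slope sigmoid. n = 3.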"}, "[4]": {"test_system": "Trypanosoma brucei brucei", "assay": "Inhibition of recombinant Trypanosoma brucei brucei delta MTS TAO using ubiquinol as substrate measured at 40 uM after 2 mins by UV-vis spectrophotometry"}, "[5]": {"assay": "Inhibition of recombinant Trypanosoma brucei brucei delta MTS TAO using ubiquinol as substrate measured after 2 mins by UV-vis spectrophotometry"}}, "data": [{"smiles": "Cc1cc(O)cc(O)c1C(=O)NCCCCCCCCCCCCCCOc1ccc(C(=N)NO)cc1", "values": [{"measurement": "selectivity ratio", "setting": "[1]", "value": 6.9}]}, {"smiles": "Cc1cc(O)cc(O)c1C(=O)NCCCCCCOc1ccc(C#N)cc1", "values": [{"measurement": "selectivity ratio", "setting": "[1]", "value": 6.6}]}, {"smiles": "C/C(=C\\Cc1c(O)c(Cl)c(C)c(C=O)c1O)CC/C=C(\\C)[C@@H]1CC(=O)C(C)(C)O1", "values": [{"measurement": "inhibition", "setting": "[2]", "value": 100, "unit": "%"}]}, {"smiles": "Cc1cc(O)cc(O)c1C(=O)NCCCCCCCCCCCCOc1ccc(C2=NCCN2)cc1", "values": [{"measurement": "EC50", "setting": "[3]", "value": 1700, "unit": "nM"}]}, {"smiles": "Cc1cc(O)cc(O)c1C(=O)NCCCCCCCCCCCCCCOc1ccc(C(=N)N)cc1", "values": [{"measurement": "selectivity ratio", "setting": "[1]", "value": 10.7}]}, {"smiles": "Cc1cc(O)cc(O)c1C(=O)NCCCOc1ccc(C(=N)N)cc1", "values": [{"measurement": "inhibition", "setting": "[4]", "value": 48, "unit": "%"}, {"measurement": "IC50", "setting": "[5]", "value": "> 40000", "unit": "nM"}]}]}
